Where two headings read alike, the source gives them in different places.
Key:
[1] = test system: HCV 1b replicon; test: HCV 1b replicon system, block of HCV replication; type: cell-based; conditions: for EC90: read-out: HCV Replicon EC90
[2] = test system: HCV; conditions: read-out: in vitro potency (EC50); cited from earlier work
[3] = Stability in human liver microsomes; type: in vitro ADME; conditions: for Elimination rate constant (k): 1 μM compound, 1 mg/mL microsomal protein; for microsomal CLint at 1 μM: human
How it was run: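 Test compound incubated with human liver microsomes in potassium phosphate buffer. Samples taken at 5, 15, 30 and 60 min and analysed by LC-MS/MS. The elimination rate constant (k) was determined, and half-life (t1/2) and intrinsic clearance (CLint) were calculated from k.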

[4] = test system: HCV; conditions: cited from earlier work
[5] = test system: PBM cells
[6] = test system: PBM cells; test: Cytotoxicity in PBM cells
[7] = Cytotoxicity in CEM cells; type: cell-based; conditions: human
[8] = Hepatitis C virus, read-out: HCV Replicon EC50, HCV 1b replicon system
[9] = Hepatitis C virus, read-out: HCV Replicon EC50

COC(=O)N[C@H](C(=O)N1CCC[C@H]1c1ncc(-c2ccc(-c3ccc(-c4cnc([C@@H]5CCCN5C(=O)[C@@H](NC(=O)OC)C(C)C)[nH]4)cc3)cc2)[nH]1)C(C)C [BMS-790052]
EC50 [1, 8]: 0.0042 ± 0.0015 nM | EC50 [2]: ≤ 0.05 nM | Elimination rate constant (k) [3]: 0.012 | viral load decline ([4]; after a single 100 mg dose): ≈ 3.3 log10 | toxicity after single dose ([4]; single 100 mg dose): no signs of toxicity

COC(=O)N[C@H](C(=O)N1CCC[C@H]1c1nc(Br)c(-c2ccc(-c3ccc(-c4[nH]c([C@@H]5CCCN5C(=O)[C@@H](NC(=O)OC)C(C)C)nc4Br)cc3)cc2)[nH]1)C(C)C [Compound 5a]
EC50 [1, 8]: 0.0059 ± 0.0039 nM | Elimination rate constant (k) [3]: 0.01

COC(=O)N[C@H](C(=O)N1CCC[C@H]1c1nc(Cl)c(-c2ccc(-c3ccc(-c4[nH]c([C@@H]5CCCN5C(=O)[C@@H](NC(=O)OC)C(C)C)nc4Cl)cc3)cc2)[nH]1)C(C)C [Compound 5b]
EC50 [1, 8]: 0.0064 ± 0.003 nM | Elimination rate constant (k) [3]: 0.0058 | microsomal CLint at 1 μM [3]: < 8.6 µL/min/mg

COC(=O)N[C@H](C(=O)N1CCC[C@H]1c1nc(I)c(-c2ccc(-c3ccc(-c4[nH]c([C@@H]5CCCN5C(=O)[C@@H](NC(=O)OC)C(C)C)nc4I)cc3)cc2)[nH]1)C(C)C [Compound 5c]
EC50 [1, 8]: 0.0055 ± 0.0019 nM | toxicity in primary human lymphocytes relative to reference compound 1 [5]: increased toxicity | Elimination rate constant (k) [3]: 0.018

COC(=O)N[C@H](C(=O)N1CCC[C@H]1c1nc(F)c(-c2ccc(-c3ccc(-c4[nH]c([C@@H]5CCCN5C(=O)[C@@H](NC(=O)OC)C(C)C)nc4F)cc3)cc2)[nH]1)C(C)C [Compound 5d]
EC50 [1, 8]: 0.0068 ± 0.0033 nM | Elimination rate constant (k) [3]: 0.0056 | microsomal CLint at 1 μM [3]: < 8.6 µL/min/mg | toxicity in primary human lymphocytes relative to reference compound 1 [6]: increased toxicity

COC(=O)N[C@H](C(=O)N1CCC[C@H]1c1ncc(-c2ccc(-c3ccc(-c4[nH]c([C@@H]5CCCN5C(=O)[C@@H](NC(=O)OC)C(C)C)nc4F)cc3)cc2)[nH]1)C(C)C [Compound 5e]
EC50 [1, 8]: 0.0144 ± 0.004 nM

COC(=O)N[C@H](C(=O)N1CCC[C@H]1c1nc(-c2ccccc2)c(-c2ccc(-c3ccc(-c4[nH]c([C@@H]5CCCN5C(=O)[C@@H](NC(=O)OC)C(C)C)nc4-c4ccccc4)cc3)cc2)[nH]1)C(C)C [Compound 6]
EC50 [1, 8]: 0.2 nM

COC(=O)N[C@H](C(=O)N1CCC[C@H]1c1nc(-c2ccco2)c(-c2ccc(-c3ccc(-c4[nH]c([C@@H]5CCCN5C(=O)[C@@H](NC(=O)OC)C(C)C)nc4-c4ccco4)cc3)cc2)[nH]1)C(C)C [Compound 7]
EC50 [1, 8]: 0.026 nM

COC(=O)N[C@H](C(=O)N1CCC[C@H]1c1nc(-c2cccs2)c(-c2ccc(-c3ccc(-c4[nH]c([C@@H]5CCCN5C(=O)[C@@H](NC(=O)OC)C(C)C)nc4-c4cccs4)cc3)cc2)[nH]1)C(C)C [Compound 8]
EC50 [1, 8]: 0.1 nM

COC(=O)N[C@H](C(=O)N1C[C@@H](N=[N+]=[N-])C[C@H]1c1ncc(-c2ccc(-c3ccc(-c4cnc([C@@H]5C[C@H](N=[N+]=[N-])CN5C(=O)[C@@H](NC(=O)OC)C(C)C)[nH]4)cc3)cc2)[nH]1)C(C)C [Compound 9]
EC50 [1, 8]: 0.023 nM | EC90 ([1]; Hepatitis C virus): 0.0352 nM

COC(=O)N[C@H](C(=O)N1C[C@H](N=[N+]=[N-])C[C@H]1c1ncc(-c2ccc(-c3ccc(-c4cnc([C@@H]5C[C@@H](N=[N+]=[N-])CN5C(=O)[C@@H](NC(=O)OC)C(C)C)[nH]4)cc3)cc2)[nH]1)C(C)C [Compound 10]
EC50 [1, 8]: 0.0095 nM | EC90 ([1]; Hepatitis C virus): 0.0542 ± 0.0341 nM | EC50 ([1]; read-out: HCV Replicon EC50, HCV 1b replicon system): 0.0184 ± 0.0126 nM

COC(=O)N[C@H](C(=O)N1C[C@H](n2cc(-c3ccccc3)nn2)C[C@H]1c1ncc(-c2ccc(-c3ccc(-c4cnc([C@@H]5C[C@@H](n6cc(-c7ccccc7)nn6)CN5C(=O)[C@@H](NC(=O)OC)C(C)C)[nH]4)cc3)cc2)[nH]1)C(C)C [Compound 11]
EC50 [1, 9]: 2.7 nM | EC90 ([1]; Hepatitis C virus): 9.2 nM

COC(=O)N[C@H](C(=O)N1C[C@H](n2cc(C(=O)OC)nn2)C[C@H]1c1ncc(-c2ccc(-c3ccc(-c4cnc([C@@H]5C[C@@H](n6cc(C(=O)OC)nn6)CN5C(=O)[C@@H](NC(=O)OC)C(C)C)[nH]4)cc3)cc2)[nH]1)C(C)C [Compound 12]
EC50 [1, 9]: 0.0118 nM | EC90 ([1]; Hepatitis C virus): 0.0428 nM

COC(=O)N[C@H](C(=O)N1C[C@@H](n2cc(-c3ccccc3)nn2)C[C@H]1c1ncc(-c2ccc(-c3ccc(-c4cnc([C@@H]5C[C@H](n6cc(-c7ccccc7)nn6)CN5C(=O)[C@@H](NC(=O)OC)C(C)C)[nH]4)cc3)cc2)[nH]1)C(C)C [Compound 13]
EC90 ([1]; Hepatitis C virus): > 10 nM | CC50 [7]: > 100000 nM

COC(=O)N[C@H](C(=O)N1C[C@@H](n2cc(C(=O)OC)nn2)C[C@H]1c1ncc(-c2ccc(-c3ccc(-c4cnc([C@@H]5C[C@H](n6cc(C(=O)OC)nn6)CN5C(=O)[C@@H](NC(=O)OC)C(C)C)[nH]4)cc3)cc2)[nH]1)C(C)C [Compound 14]
EC50 [1, 9]: > 10 nM | EC90 ([1]; Hepatitis C virus): > 10 nM

COC(=O)N[C@H](C(=O)N1C[C@H](N=[N+]=[N-])C[C@H]1c1nc(Cl)c(-c2ccc(-c3ccc(-c4[nH]c([C@@H]5C[C@@H](N=[N+]=[N-])CN5C(=O)[C@@H](NC(=O)OC)C(C)C)nc4Cl)cc3)cc2)[nH]1)C(C)C [Compound 15]
EC50 [1, 9]: 0.0047 nM | EC90 ([1]; Hepatitis C virus): 0.0096 nM

COC(=O)N[C@H](C(=O)N1C[C@H](N=[N+]=[N-])C[C@H]1c1ncc(-c2ccc(-c3ccc(-c4[nH]c([C@@H]5C[C@@H](N=[N+]=[N-])CN5C(=O)[C@@H](NC(=O)OC)C(C)C)nc4Cl)cc3)cc2)[nH]1)C(C)C [Compound 16]
EC50 [1, 8]: 0.0063 nM

COC(=O)N[C@H](C(=O)N1C[C@H](N=[N+]=[N-])C[C@H]1c1nc(Br)c(-c2ccc(-c3ccc(-c4[nH]c([C@@H]5C[C@@H](N=[N+]=[N-])CN5C(=O)[C@@H](NC(=O)OC)C(C)C)nc4Br)cc3)cc2)[nH]1)C(C)C [Compound 17]
EC50 [1, 9]: 0.0026 nM | EC90 ([1]; Hepatitis C virus): 0.0216 nM

COC(=O)N[C@H](C(=O)N1C[C@@H](N=[N+]=[N-])C[C@H]1c1nc(Cl)c(-c2ccc(-c3ccc(-c4[nH]c([C@@H]5C[C@H](N=[N+]=[N-])CN5C(=O)[C@@H](NC(=O)OC)C(C)C)nc4Cl)cc3)cc2)[nH]1)C(C)C [Compound 18]
EC50 [1, 9]: 0.0112 nM | EC90 ([1]; Hepatitis C virus): 0.0746 nM

COC(=O)N[C@H](C(=O)N1C[C@@H](N=[N+]=[N-])C[C@H]1c1nc(Br)c(-c2ccc(-c3ccc(-c4[nH]c([C@@H]5C[C@H](N=[N+]=[N-])CN5C(=O)[C@@H](NC(=O)OC)C(C)C)nc4Br)cc3)cc2)[nH]1)C(C)C [Compound 19]
EC50 [1, 9]: 0.0083 nM | EC90 ([1]; Hepatitis C virus): 0.0553 nM
